# The source made the active and inactive calls. The calls are words filed in the database; no cut-off is given here.
# Experiments:
# [1] = Antioxidant activity assessed as DPPH radical scavenging activity after 5 mins by spectrophotometric analysis; format: functional
# [2] = Antioxidant activity after 5 mins by NBT assay; format: functional
# In short: (§1)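 Nonenzymatic superoxide scavenging read in 96-well plates. Final mixture: NADH 78 μM, NBT 50 μM, PMS 10 μM, test compound at 350, 116, 39 and 13 μM. Reagents in 16 mM Tris-HCl pH 8, compounds in DMSO. After 5 min at room temperature, absorbance at 560 nm against a no-PMS blank. IC50 taken from steady-state percent inhibition per dilution. Ascorbic acid as positive control. Triplicates averaged.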
# [3] = Antioxidant activity assessed as superoxide anion radical scavenging activity after 5 mins by spectrophotometric analysis; format: functional; in short: as §1
# Fibroblast = experiment: Cytotoxicity against human Fibroblasts assessed as cell growth inhibition; format: cell-based
# In short: (§2)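 Inhibition of proliferation tested on a panel of human lines: Huh7D12 (differentiated hepatocellular carcinoma), Caco 2 (differentiating colorectal adenocarcinoma), MDA-MB-231 (breast carcinoma), HCT-116 (actively proliferating colorectal carcinoma), PC3 (prostate carcinoma) and NCI-H2 (lung carcinoma). Diploid skin fibroblasts served as the normal control line. Result reported as IC50.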
# [4] = Cytotoxicity against human NCI-H2 cells assessed as cell growth inhibition; format: functional, cell-based; in short: as §2
# B16 = experiment: Cytotoxicity against mouse B16 cells assessed as cell growth inhibition incubated for 72 hrs by MTT assay; format: functional, cell-based; conditions: B16, 72 h
# HaCaT = experiment: Cytotoxicity against human HaCaT cells assessed as cell growth inhibition incubated for 72 hrs by MTT assay; format: functional, cell-based
# [5] = Cytotoxicity against human Huh7D12 cells assessed as cell growth inhibition; format: functional, cell-based; conditions: Huh-7D12
# PC-3 = experiment: Cytotoxicity against human PC3 cells assessed as cell growth inhibition; format: functional, cell-based; in short: as §2
# MDA-MB-231 = experiment: Cytotoxicity against human MDA-MB-231 cells assessed as cell growth inhibition; format: functional, cell-based
# HCT-116 = experiment: Cytotoxicity against human HCT116 cells assessed as cell growth inhibition; format: functional, cell-based; in short: as §2
# Caco-2 = experiment: Cytotoxicity against human Caco2 cells assessed as cell growth inhibition; format: functional, cell-based
IC50 [1],IC50 [2] [nM],IC50 [3] [nM],Compound,inhibition [3],IC50 (Fibroblast) [nM],IC50 [4] [nM],IC50 (B16) [nM],IC50 (HaCaT) [nM],IC50 [5] [nM],IC50 (PC-3) [nM],IC50 (MDA-MB-231) [nM],IC50 (HCT-116) [nM],IC50 (Caco-2) [nM]
Not Active,6100,–,COC1=CC(=O)c2c(O)c3c(c(O)c2C1=O)[C@@H](OC)[C@H](C)OC3=O,Active,–,–,–,–,–,–,–,–,–
–,–,–,CC[C@H](CO)Nc1nc(NCc2ccccc2)c2ncn(C(C)C)c2n1 [SELICICLIB],–,7000,18000,–,–,–,–,–,–,–
Not Active,49900,50000,COC1=CC(=O)c2c(O)c3c(c(O)c2C1=O)[C@@H]1O[C@@H](C)C[C@@H]1OC3=O,–,–,–,> 10000,> 10000,–,–,–,–,–
–,–,–,CC(=O)O[C@H]1C(=O)[C@@]2(C)[C@H]([C@H](OC(=O)c3ccccc3)[C@]3(O)C[C@H](OC(=O)[C@H](O)[C@@H](NC(=O)c4ccccc4)c4ccccc4)C(C)=C1C3(C)C)[C@]1(OC(C)=O)CO[C@@H]1C[C@@H]2O [PACLITAXEL],–,> 250,20,–,–,8,4,21,3,14
> 500 µg/mL,1900,–,COC1=CC(=O)c2c(O)c3c(c(O)c2C1=O)C[C@H](C)OC3=O,Active,4000,2500,2400,14200,3000,4000,10000,2600,4000
–,–,–,COc1cccc2c1C(=O)c1c(O)c3c(c(O)c1C2=O)C[C@@](O)(C(=O)CO)C[C@@H]3O[C@H]1C[C@H](N)[C@H](O)[C@H](C)O1 [DOXORUBICIN],–,40,40,430,530,60,90,30,80,30
–,22100,–,O=C1O[C@H]([C@@H](O)CO)C(O)=C1O [ASCORBIC ACID],Active,–,–,–,–,–,–,–,–,–
–,–,–,CC[C@]1(O)C[C@H]2CN(CCc3c([nH]c4ccccc34)[C@@](C(=O)OC)(c3cc4c(cc3OC)N(C=O)[C@H]3[C@@](O)(C(=O)OC)[C@H](OC(C)=O)[C@]5(CC)C=CCN6CC[C@]43[C@@H]65)C2)C1 [VINCRISTINE],–,–,–,500,650,–,–,–,–,–

Compound,IC50 [1],IC50 [2] [nM],IC50 [3] [nM],inhibition [3],IC50 (Fibroblast) [nM],IC50 [4] [nM],IC50 (B16) [nM],IC50 (HaCaT) [nM],IC50 [5] [nM],IC50 (PC-3) [nM],IC50 (MDA-MB-231) [nM],IC50 (HCT-116) [nM],IC50 (Caco-2) [nM]
O=C(O)c1cc(O)c(O)c(O)c1 [GALLIC ACID],7.2 µg/mL,–,–,–,–,–,–,–,–,–,–,–,–

# From ChEMBL document CHEMBL4431303, “Minor Pyranonaphthoquinones from the Apothecia of the Lichen Ophioparma ventosa” (J Nat Prod, 2016)
